Key:
[1] = test system: MDA-MB-231; assay: Antiproliferative activity against human MDA-MB-231 cells assessed as inhibition of cell growth at 10 uM incubated for 48 hrs by MTT assay; type: functional
Procedure, shortened: (§1)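 Single-concentration screen: cells (ATCC; 37 °C, 5% CO₂) seeded at 4 × 10⁴ per well, adhered overnight, then treated 48 h at 10 μM. Medium removed, MTT (2.5 mg mL⁻¹) added for 4 h, formazan dissolved in DMSO, absorbance read at 570 nm; percent inhibition versus untreated cells.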

[2] = test system: MCF7; assay: Antiproliferative activity against human MCF7 cells assessed as inhibition of cell growth at 10 uM incubated for 48 hrs by MTT assay; type: functional; procedure, shortened: as §1
[3] = test system: ZR-75-1; assay: Antiproliferative activity against human ZR-75-1 cells assessed as inhibition of cell growth at 10 uM incubated for 48 hrs by MTT assay; type: functional; procedure, shortened: as §1
[4] = test system: MDA-MB-231; assay: Antiproliferative activity against human MDA-MB-231 cells assessed as inhibition of cell growth incubated for 48 hrs by MTT assay; type: functional, cell-based; conditions: MDA-MB-231, 48 h
[5] = test system: ZR-75-1; assay: Antiproliferative activity against human ZR-75-1 cells assessed as inhibition of cell growth incubated for 48 hrs by MTT assay; type: functional, cell-based; conditions: ZR-75-1, 48 h
[6] = test system: MCF7; assay: Antiproliferative activity against human MCF7 cells assessed as inhibition of cell growth incubated for 48 hrs by MTT assay; type: functional, cell-based; conditions: MCF7, 48 h
Procedure, shortened: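 MCF-7 exposed 48 h to 0.625, 1.25, 2.5, 5, 10, 20 and 40 μM. MTT (2.5 mg mL⁻¹) added for 4 h, medium removed, formazan solubilized in DMSO, absorbance at 570 nm; percent growth inhibition calculated and IC50 derived.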

[7] = test system: MDA-MB-231; assay: Antiproliferative activity against human MDA-MB-231 cells assessed as inhibition of cell growth at 1 uM incubated for 48 hrs by MTT assay; type: functional
Procedure, shortened: (§2)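 Positive-control reference measured alongside the single-concentration screen: cells seeded at 4 × 10⁴ per well, adhered overnight, exposed 48 h to doxorubicin at 1 μM. MTT (2.5 mg mL⁻¹) added for 4 h, formazan dissolved in DMSO, absorbance at 570 nm; percent growth inhibition relative to untreated cells.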

[8] = test system: MCF7; assay: Antiproliferative activity against human MCF7 cells assessed as inhibition of cell growth at 1 uM incubated for 48 hrs by MTT assay; type: functional; procedure, shortened: as §2
[9] = test system: ZR-75-1; assay: Antiproliferative activity against human ZR-75-1 cells assessed as inhibition of cell growth at 1 uM incubated for 48 hrs by MTT assay; type: functional; procedure, shortened: as §2

IC50 [4]	IC50 [6]	Compound	inhibition at 10 µM [1]	inhibition at 10 µM [2]	inhibition at 10 µM [3]	IC50 [5]	inhibition at 1 µM [7]	inhibition at 1 µM [8]	inhibition at 1 µM [9]
–	–	COc1ccc(-c2ncn(-c3ccccc3)n2)cc1	0%	0.853%	0%	–	–	–	–
–	–	c1ccc2c(-c3ncn(-c4ccc5c(c4)OCO5)n3)cccc2c1	15.3%	5.71%	–	–	–	–	–
21 µM	5.7 µM	COc1cc(-n2cnc(-c3cccc(N)c3)n2)cc(OC)c1OC	22.7%	57.6%	12.1%	71 µM	–	–	–
–	–	COc1ccc(-n2cnc(-c3ccc(C(F)(F)F)cc3)n2)cc1OC	15.8%	21.3%	–	–	–	–	–
–	–	COc1cccc(-c2ncn(-c3cc(OC)c(OC)c(OC)c3)n2)c1	16.4%	16.4%	–	–	–	–	–
–	–	COc1cc(-n2cnc(-c3ccc(F)cc3)n2)cc(OC)c1OC	23.1%	20.2%	–	–	–	–	–
–	–	COc1ccc(-n2cnc(-c3ccc(Cl)cc3)n2)cc1OC	0%	9.2%	0%	–	–	–	–
94 µM	11 µM	COc1cc(-n2cnc(-c3cccc(C(F)(F)F)c3)n2)cc(OC)c1OC	5.77%	48.6%	2.39%	98 µM	–	–	–
–	–	COc1cc(-n2cnc(-c3ccc(F)c(F)c3)n2)cc(OC)c1OC	23.4%	23.3%	–	–	–	–	–
1.7 µM	–	COc1cccc2c1C(=O)c1c(O)c3c(c(O)c1C2=O)C[C@@](O)(C(=O)CO)C[C@@H]3O[C@H]1C[C@H](N)[C@H](O)[C@H](C)O1 [DOXORUBICIN]	–	–	–	1.2 µM	37.9%	45.5%	45.5%
–	–	COc1ccc(-c2ncn(-c3cc(OC)c(OC)c(OC)c3)n2)cn1	5.25%	35.9%	4.95%	–	–	–	–
–	–	COc1cc(-n2cnc(-c3ccc4c(c3)OCO4)n2)cc(OC)c1OC	17.9%	21.2%	–	–	–	–	–
